Measurements from ChEMBL document CHEMBL4130635, “2,4-Diaminoquinazolines as Dual Toll-like Receptor (TLR) 7/8 Modulators for the Treatment of Hepatitis B Virus” (J Med Chem, 2018).
Active and inactive are the calls of the source. The rule behind the calls is not given here.

What was measured:
[1] = Intrinsic clearance in human liver microsomes assessed per mg protein at 1 uM up to 60 mins; assay type: ADME, microsome; conditions: read-out: CLH
[2] = Stability in mouse hepatocytes assessed compound turnover at 1 uM after 60 mins; assay type: ADME, cell-based, Hepatocyte; conditions: read-out: Drug metabolism
[3] = Protein binding in cynomolgus monkey plasma fraction at 5 uM after 4.5 hrs LC-MS/MS-based rapid equilibrium dialysis method; assay type: ADME, cell-free, Macaca fascicularis; conditions: read-out: PPB (converted)
[4] = Hepatic extraction ratio in Sprague-Dawley rat hepatocytes; assay type: ADME, cell-based, Hepatocyte; conditions: in vivo, in the assay text read “in Sprague-Dawley rat” for “in Sprague-Dawley rat hepatocytes”, read-out: ERH
Outline: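 Male Sprague-Dawley rats given 10 mg/kg po as a solution; compound measured in portal vein and systemic circulation to derive the hepatic extraction ratio.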

Liver [5] = assay: Induction of IFNalpha levels in C57BL/6J mouse liver at 10 mg/kg, po by ELISA (reference value: 30 pg/g); assay type: functional
Plasma [6] = assay: Effect on cytokine profile in C57BL/6J mouse plasma assessed as IL-12p70 levels at 10 mg/kg, po by multiplex assay (reference value: 560 pg/ml); assay type: functional
Outline: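 Single oral gavage in 20% HP-β-CD to healthy C57BL/6 mice, groups of 15 at 0.3, 1, 3, 10 or 30 mg/kg. Three mice per group sacrificed at 0.5, 1, 2, 4 or 7 h. Plasma and liver cytokines by multiplex, maximum level reported, rounded to nearest multiple of 5.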

Plasma [7] = assay: Proinflammatory activity in C57BL/6J mouse plasma assessed as IL-1beta levels at 0.3 mg/kg, po by multiplex assay (reference value: 60 pg/ml); assay type: functional
Liver [8] = assay: Proinflammatory activity in C57BL/6J mouse liver assessed as IL-1beta levels at 1 mg/kg, po by multiplex assay; assay type: functional
Plasma [9] = assay: Proinflammatory activity in C57BL/6J mouse plasma assessed as IL-6 levels at 3 mg/kg, po by multiplex assay (reference value: 505 pg/ml); assay type: functional
Plasma [10] = assay: Proinflammatory activity in C57BL/6J mouse plasma assessed as IL-6 levels at 30 mg/kg, po by multiplex assay (reference value: 505 pg/ml); assay type: functional
Liver [11] = assay: Proinflammatory activity in C57BL/6J mouse liver assessed as IL-6 levels at 0.3 mg/kg, po by multiplex assay (reference value: 10 pg/g); assay type: functional, organism-based
[12] = Cmax in cynomolgus monkey plasma at 9 mg/kg, po by LC-MS analysis; assay type: ADME, organism-based, Macaca fascicularis; design: dose 9 mg/kg, route oral
Outline: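 Healthy cynomolgus monkeys received oral doses of 1, 3, 9 and 30 mg/kg, with a 2-week wash-out between doses. Systemic compound concentrations by LC−MS at 0.25, 0.5, 1, 2, 4, 8 and 24 h postdose.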

[13] = AUC (0 to last) in cynomolgus monkey plasma at 9 mg/kg, po by LC-MS analysis; assay type: ADME, organism-based, Macaca fascicularis; design: dose 9 mg/kg, route oral, time 0 - last
Outline: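 Healthy cynomolgus monkeys received single oral doses of 1, 3, 9 and 30 mg/kg, with a 2-week wash-out between doses. Systemic compound concentrations were measured by LC–MS at 0.25, 0.5, 1, 2, 4, 8 and 24 h postdose.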

Cynomolgus monkey [14] = assay: Plasma concentration in cynomolgus monkey at 9 mg/kg, po by LC-MS analysis; assay type: ADME, organism-based, Macaca fascicularis; conditions: in vivo
Cynomolgus monkey [15] = assay: Effect on cytokine profile in cynomolgus monkey plasma assessed as IL-12P70 levels at 30 mg/kg, po after 24 hrs by Luminex assay (reference value: 2.17 pg/ml); assay type: functional, Macaca fascicularis
Outline: (§1)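 Healthy cynomolgus monkeys given single oral doses of 1, 3, 9 and 30 mg/kg, with a 2-week wash-out planned between doses. Systemic cytokine levels in plasma were sampled at 0.5, 1, 2, 4, 9 and 24 h postdose.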

Cynomolgus monkey [16] = assay: Proinflammatory activity in cynomolgus monkey plasma assessed as TNFalpha levels at 1 mg/kg, po after 24 hrs by Luminex assay (reference value: 285 pg/ml); assay type: functional, organism-based; conditions: Macaca fascicularis
Cynomolgus monkey [17] = assay: Proinflammatory activity in cynomolgus monkey plasma assessed as IL-8 levels at 3 mg/kg, po after 24 hrs by Luminex assay (reference value: 430 pg/ml); assay type: functional, Macaca fascicularis
Cynomolgus monkey [18] = assay: Induction of G-CSF in cynomolgus monkey plasma at 1 mg/kg, po after 24 hrs by Luminex assay (reference value: 85 pg/ml); assay type: functional, organism-based; conditions: Macaca fascicularis; outline: as §1
Cynomolgus monkey [19] = assay: Induction of G-CSF in cynomolgus monkey plasma at 3 mg/kg, po after 24 hrs by Luminex assay (reference value: 85 pg/ml); assay type: functional, organism-based; conditions: Macaca fascicularis; outline: as §1
[20] = target: T1, TLR7 and TLR8 (Homo sapiens) (UniProt Q9NYK1+Q9NR97); assay: Agonist activity at TLR7/8 in human PBMCs co-cultured with primary human hepatocytes infected with HBV genotype C for 12 days assessed as increase in IL-6 levels up to 5 uM measured after 42 days
[21] = target: T1, TLR7 and TLR8 (Homo sapiens); assay: Agonist activity at TLR7/8 in human PBMCs co-cultured with primary human hepatocytes infected with HBV genotype C for 12 days assessed as increase in MCP1 levels up to 5 uM measured after 42 days
[22] = target: T1, TLR7 and TLR8 (Homo sapiens); assay: Agonist activity at TLR7/8 in human PBMCs co-cultured with primary human hepatocytes infected with HBV genotype C for 12 days assessed as increase in IL-12p70 levels up to 5 uM measured after 42 days
[23] = target: T1, TLR7 and TLR8 (Homo sapiens); assay: Agonist activity at TLR7/8 in human PBMCs co-cultured with primary human hepatocytes infected with HBV genotype C for 12 days assessed as increase in IL-10 levels up to 5 uM measured after 42 days
Hepatocyte = assay: Toxicity in human primary hepatocytes infected with HBV genotype C for 12 days followed by exposure to conditioned supernatant from at 5 uM compound treated PBMCs assessed as increase in AST level measured after 42 days relative to untreated control; assay type: cell-based; conditions: 1008 h
[24] = Selectivity index, ratio of compound concentration causing induction of AST level in primary human hepatocytes infected with HBV genotype C for 12 days followed by exposure to conditioned supernatant from at 5 uM compound treated PBMCs measured after 42 days to Agonist activity at human TLR7 expressed in HEK293 cells

CCC[C@@H](CCO)Nc1nc(N)nc2c(F)cccc12 showed a microsomal CLint at 1 µM [1] of 8 µL/min/mg, a metabolised at 1 h, 1 µM [2] of 99% and a fraction unbound at 4.5 h, 5 µM [3] of 0.46. The hepatic extraction ratio [4] was 0.74, the Activity (Liver [5]) was 1365 pg/g and the Activity (Plasma [6]) was 630 pg/mL. It also gave an Activity (Plasma [7]) of 50 pg/mL, an Activity (Liver [8]) of 16445 pg/g and an Activity (Plasma [9]) of 4970 pg/mL. For the same compound, the Activity (Plasma [10]) was over 10000 pg/mL, the Activity (Liver [11]) was “Below limit of detection” and the Cmax [12] was 815 ng/mL. For the same compound, the AUC(0-t) [13] was 4050 ng·h/mL, the Cp (Cynomolgus monkey [14]) was 200 ng/mL and the Activity (Cynomolgus monkey [15]) was 10.1 pg/mL. The Activity (Cynomolgus monkey [16]) was “Below limit of detection”, the Activity (Cynomolgus monkey [17]) was 1505 pg/mL and the Activity (Cynomolgus monkey [18]) was “Below limit of detection”. For the same compound, the Activity (Cynomolgus monkey [19]) was “Below limit of detection”, the Activity [20] was “Active” and the Activity [21] was “Active”. For the same compound, the Activity [22] was “Active”, the Activity [23] was “Active” and the “fold change (FC)” value (Hepatocyte) was 2.6. For the same compound, the Ratio [24] was 25.
